Data as given in ChEMBL document CHEMBL1126319, “Synthesis, antiproliferative, and antiviral activity of certain 4-aminopyrrolo[2,3-d]pyridazine nucleosides: an entry into a novel series of adenosine analogues” (J Med Chem, 1992).

Tests used:
[1] = Cytotoxicity of compound was determined visually in human diploid fibroblasts (HFF).
Outline: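 HFF cells are grown in MEM(E) with 10% FBS. Drug-induced cytopathology in uninfected cells of the HCMV plaque assay is scored 0 to 4+ at 35- and 60-fold magnification on the day of plaque staining. IC50 comes from regression against log concentration.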

L1210 [2] = test: In vitro antiproliferative effect against growth rate of L1210 cells at 100 uM concentration; assay type: functional, Mus musculus
Outline: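 L1210 cells are held in static suspension in Fischer's medium with compound at 100 μM. Cell counts are taken at 0, 48 and 96 h. Growth rate is the semilog slope versus time as a percent of control.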

Human alphaherpesvirus 1 = test: Concentration required to decrease the growth rate to 50% of control was evaluated against HSV-1 by using enzyme immunoassay.
Human betaherpesvirus 5 [3] = test: Concentration required to decrease the growth rate to 50% of control was evaluated against HCMV by using plaque reduction assay.; assay type: functional, organism-based
Outline: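 HFF monolayers infected with about 50 PFU of HCMV Towne strain (plaque-purified P0 isolate) in a 0.2 mL inoculum. Compounds are dissolved in the overlay medium and plaques are counted. Percent inhibition is regressed linearly against log concentration to give the IC50. Acyclovir or ganciclovir serves as positive control. Values are averages of two to seven experiments.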

Homo sapiens [4] = species: Homo sapiens; test: In vitro antiproliferative effect against growth rate of H. Ep.2 cells at 100 uM concentration; assay type: functional
Outline: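 H.Ep.2 cells receive compound at 100 μM. Growth is read by crystal violet A560-570 at days 0, 2 and 5 and expressed as growth rate, the slope of semilog cell number versus time as a percent of control.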

L1210 [5] = test: Concentration required to decrease the growth rate to 50% of control was evaluated by determining their ability to inhibit growth of L1210 cells in vitro.; assay type: functional, cell-based; conditions: Mus musculus
Outline: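 L1210 cells are grown in static suspension in Fischer's medium. Cell number is counted at 0, 48 and 96 h across a range of compound concentrations. Growth rate is the semilog slope as a percent of control; the 48–96 h rate is used if growth slowed. IC50 is the concentration giving 50% of control growth rate.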

KB = test: Cytotoxicity of compound was determined by assaying cell growth in human neoplastic cell line(KB).; assay type: functional, cell-based
Outline: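 KB cells (human epidermoid oral carcinoma) are grown in MEM(H) with 5% FBS. Growth is measured spectrophotometrically by crystal violet staining two days after drug treatment. IC50 comes from linear regression of percent inhibition against log concentration.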

Human betaherpesvirus 5 [6] = test: Concentration required to decrease the growth rate to 50% of control was evaluated against HCMV by using yield reduction assay.; assay type: functional
Homo sapiens [7] = species: Homo sapiens; test: Concentration required to decrease the growth rate to 50% of control was evaluated by determining their ability to inhibit growth of H.Ep.2 cells in vitro.; assay type: functional, cell-based; conditions: HEp-2
Outline: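 H.Ep.2 cells are grown in MEM (Earle's salts) with 15% bovine calf serum under 5% CO2, and 2000 cells/well are plated in MEM with 5% serum. Compounds are added 1 day later. Growth is read by crystal violet staining (A560-570) at days 0, 2 and 5 after addition. Growth rate is Td(control)/Td(treated), and IC50 is the concentration halving growth rate.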

Row | Compound | IC50 [1] [µM] | Control (L1210 [2]) [%] | IC50 (Human alphaherpesvirus 1) [µM] | IC50 (Human betaherpesvirus 5 [3]) [µM] | Control (Homo sapiens [4]) [%] | IC50 (L1210 [5]) [µM] | IC50 (KB) [µM] | Of control (Homo sapiens [4]) [%] | IC90 (Human betaherpesvirus 5 [6]) [µM] | IC50 (Homo sapiens [7]) [µM]
1 | Nc1nncc2c1ccn2C1O[C@H](CO)[C@@H](O)[C@H]1O (stereo partly drawn) | > 100 | 100 | > 100 | > 100 | 93 |  |  |  |  | 
2 | Nc1nncc2c1ccn2C1O[C@H](CO)[C@@H](O)[C@@H]1O (stereo partly drawn) | > 100 | 88 | > 100 | > 100 |  | > 100 |  |  |  | 
3 | Nc1nncc2c1c(Br)cn2C1O[C@H](CO)[C@@H](O)[C@H]1O (stereo partly drawn) | 100 | 9 | 30 | 90 |  | 24 | 12 | 6 | 2.2 | 5.2
4 | Nc1ncnc2c1c(Br)cn2[C@@H]1O[C@H](CO)[C@@H](O)[C@H]1O | 1.2 | 9 | 4 | 0.6 |  |  | 3 |  | 3.5 | 
5 | Nc1nc2c(ncn2COCCO)c(=O)[nH]1 [ACYCLOVIR] | > 100 |  | 3.4 |  |  |  | > 100 |  | 90 | 
6 | Nc1nc2c(ncn2COC(CO)CO)c(=O)[nH]1 [GANCICLOVIR] | > 100 |  |  | 8.4 |  |  | > 100 |  | 1.8 | 
7 | Nc1ncnc2c1ccn2[C@@H]1O[C@H](CO)[C@@H](O)[C@H]1O [TUBERCIDIN] | 0.4 | 0 |  |  |  |  | 1 | 0 |  | 0.06
